Bioassay records from PubChem.
Shown are actives, neighbours in structure and some others; about 1.8% of the full set was active somewhere.
SIAE inh: human SIAE inhibition, primary screen | SIAE FP-Rh probe binding, fluorescence polarization | inhibition, % at 9.66 µM | actives 0.69% (n = 370,000);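 active = inhibition above a cutoff: mean of compounds within the control limits plus 3 SD of those, cut at about 17% in these data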;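 note: 0% = plate median of compound wells and 100% = probe without SIAE protein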
HTRA1 inh: HTRA1 (human) protease inhibition; Q92743; recombinant HTRA1, FP-rhodamine activity-based probe, fluorescence polarization; inhibition, % at 5.96 µM; actives 0.5% (n = 340,000); AID 504803; in the data active = inhibition above about 36%;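 note: 0% = enzyme with DMSO and 100% = wells lacking enzyme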
ABHD4 inh: inhibitors of mouse ABHD4. actives 0.54% (n = 370,000). Q8VD66. inhibition, % at 8.92 µM. purified mABHD4, FP-Rh probe fluorescence polarization;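 active = inhibition exceeding the mean over every tested compound plus 3 SD, cut at about 30% in these data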;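 note: 0% = plate median of compound wells and 100% = S159A mutant with DMSO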
Target sequence (Q8VD66 whole entry, looked up): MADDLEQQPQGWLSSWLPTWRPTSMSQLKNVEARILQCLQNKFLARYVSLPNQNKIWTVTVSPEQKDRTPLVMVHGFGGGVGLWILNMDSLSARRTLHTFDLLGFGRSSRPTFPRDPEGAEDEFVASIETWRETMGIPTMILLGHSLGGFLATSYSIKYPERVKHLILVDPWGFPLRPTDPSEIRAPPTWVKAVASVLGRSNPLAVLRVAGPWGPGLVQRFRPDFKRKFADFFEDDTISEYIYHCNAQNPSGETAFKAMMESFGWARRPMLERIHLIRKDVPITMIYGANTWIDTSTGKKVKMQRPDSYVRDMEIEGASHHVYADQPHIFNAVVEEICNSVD
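Doses – 8.92 µM, single dose · Material – wild-type mouse ABHD4 protein · Replication – single well per compound (singlicate) · Measure – percent inhibition of probe binding, normalized to plate controls · Schedule – 45 min compound pre-incubation plus 60 min probe step, 25 °C · Detection – fluorescence polarization with parallel and perpendicular emission, 525/598 nm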
DDE Tn6 FP inh: inhibitors of Tn6 peptide binding to human fibrin DD(E); P02675; Fibrin DD(E) TRITC-Tn6 fluorescence polarization displacement; inhibition, % at 8.3 µM; actives 0.21% (n = 370,000); AID 720509;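 active = inhibition above a per-campaign cutoff: mean of compounds within control limits plus 3 SD, cut at about 15% in these data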;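 note: 0% = median of all compound wells on the plate and 100% = blocking peptide control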
DDE Tn7 FP inh: disrupts Tn7 cyclic peptide binding to fibrin D-Dimer-E complex | P02675 | AID 720508 | inhibition, % at 8.3 µM | FP displacement of FITC-Tn7 peptide from fibrin DD(E); 0% = median of compound wells per plate | actives 0.13% (n = 370,000);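 active = inhibition above the mean of compounds falling within the control limits plus 3 SD of them, cut at about 14% in these data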;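 note: 0% = plate median of compound wells and 100% = 10 µM Aha-Tn7 peptide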
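Assay system: human fibrin DD(E). Input: DD(E) 2 µM final. Medium: Tris buffer with calcium and detergent, pH 7.8. Compound dosing: single point at 8.3 µM. Timing: 10 min plus 3 h, room temperature. Technique: fluorescence polarization of the labelled Tn7 tracer. Read-out: percent inhibition. Replicates: singlicate testing.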
TCR CD3 inh: blocks the human TCR-CD3 interaction | TAMRA-labeled TCR probe fluorescence, biochemical | AID 651800 | inhibition, % at 9.4 µM | actives 0.37% (n = 360,000); in the data active = inhibition above about 19%;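 note: recombinant mutant TCR 2C K166C tagged with TAMRA read by polarization; 0% = receptor in buffer alone and 100% = receptor with positive control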
DDE Tn6 FP ctr: DD(E)-Tn6 binding inhibition, counter-screen | shares compounds with DDE Tn6 FP inh | Fibrin DD(E), TRITC-Tn6 fluorescence polarization displacement; 0% = median of compound wells, not DMSO | inhibition, % at 8.3 µM | actives 2% (n = 680) | AID 720621;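 active = inhibition above the mean of test compounds lying between the control limits plus 3 SD of those, cut at about 14% in these data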;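 note: 0% = median of compound wells and 100% = wells with Aha-Tn7 blocking peptide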
DDE Tn6 confirm: confirmation of inhibitors of Tn6 binding to human fibrin DD(E); shares compounds with DDE Tn6 FP inh; FP displacement of TRITC-Tn6 peptide from DD(E); 0% = per-plate median of test wells; inhibition, % at 8.3 µM; actives 10% (n = 680); AID 720631;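 active = inhibition above the mean of compounds lying within the control limits plus 3 SD, cut at about 16% in these data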;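 note: 100% = high control wells holding a competing inhibitor peptide at 10 µM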
* = called active by the depositor; . = not tested or not shown.

SMILES	SIAE inh	HTRA1 inh	ABHD4 inh	DDE Tn6 FP inh	DDE Tn7 FP inh	TCR CD3 inh	DDE Tn6 FP ctr	DDE Tn6 confirm
CCn1c2ccccc2c2cc(NC(=O)c3ccc([N+](=O)[O-])cc3)ccc21	-0.3	5.5	-4.2	6.2	6.6	-3.9	.	.
CCCCN(C)CCCNC(=O)CCn1nc(-c2ccccc2)ccc1=O	6.3	-0.3	-0.7	16.3*	8.0	4.5	-0.3	2.0
Oc1ccc2ccccc2c1CNc1ccccc1	5.1	-2.2	0.9	0.1	7.0	7.3	.	.
CC1CCc2nn(CC(=O)Nc3c(F)cc(F)cc3Br)cc2C1 (stereo not drawn)	2.9	-4.0	5.9	6.7	0.8	0.2	.	.
CCCCC(=O)Nc1nc(C)c(-c2csc(Nc3ccccc3OC)n2)s1	-8.3	-0.1	-10.7	-2.1	0.9	-15.5	.	.
CC1(C)CC(=O)C=C(NNC(=O)c2cccnc2)C1	5.6	.	-1.2	5.3	8.9	8.9	.	.
COC(=O)c1ccc2c(c1)C(C)(C)C(/C=C/c1ccc(O)cc1)=[N+]2C	-326.0	-162.8	-227.9	63.9*	-28.1	-114.6	-43.7	-25.2
COC(=O)[C@@]12CCCCC3=C1N(CCC3)C(=O)[C@H]2CC(=O)N1CCCCC1	-9.9	.	1.3	2.4	-3.6	.	.	.
COCc1cc(N2CCN(C(=O)OC(C)(C)C)C[C@@H]2C)ccc1N1CCS(=O)(=O)CC1	-2.6	.	-3.7	5.2	-7.4	4.5	.	.
COc1cc(-c2nc3ccccn3c2/N=C/c2ccc(F)cc2)ccc1O	3.0	-9.3	2.6	1.3	5.2	7.5	.	.
O=C(Nc1cccc(-c2nc3ccccc3[nH]2)c1)c1cccc(NC(=O)c2ccco2)c1	-118.0	-85.5	-133.8	86.2*	9.4	6.9	5.7	30.4*
CC(C)(C)C1=CC(CC(N)=O)(C(C)(C)C)OC1=O (stereo not drawn)	0.8	.	-3.4	-5.6	-5.5	-5.5	.	.
COC(=O)[C@]12C[C@H](CC(=O)N3CCC(c4ccccc4)CC3)C(=O)N(CCC3=CCCCC3)C1=C[C@H](C(C)C)O[C@@H]2C1CC1	2.5	.	-1.8	1.7	-2.0	.	.	.
COC(=O)[C@]12C[C@H](CC(=O)NCCC(C)C)C(=O)N(Cc3ccco3)C1=C[C@H](C(C)(C)C)O[C@@H]2C	-3.8	.	-2.5	-9.2	-3.8	.	.	.
CN1C(=O)[C@H]2[C@@H](c3ccc(C(F)(F)F)cc3)N[C@]3(CCCN(CC4CCCCC4)C3=O)[C@H]2C1=O	7.2	5.3	1.6	15.9*	0.6	0.1	4.4	2.8
Cn1c(=O)[nH]c(=O)c2c1nc(NCCCn1ccnc1)n2Cc1ccc(F)cc1	1.1	3.8	0.9	15.3*	6.9	6.4	4.3	0.8
CC(=O)c1cccc(OCc2cc(C(=O)N3C[C@@H](C)O[C@@H](C)C3)no2)c1	6.4	1.0	-0.3	19.6*	2.7	3.7	8.4	3.5
COc1cc(OC)cc(-c2c(-c3ccc(F)cc3)c3cc(-c4ccc5c(c4)OCCO5)ccc3n2C)c1	1.9	-3.3	5.3	53.2*	-0.7	-2.1	-8.4	-6.4
COc1ccc(-c2nc(SC(C)C(=O)NC3CC3)n[nH]2)cc1 (stereo not drawn)	-8.0	-0.7	6.4	1.3	5.7	10.3	.	.
CCCS(=O)(=O)N1CCN(C(=O)c2ccc(-c3ccccc3)cc2)CC1	11.0	-8.3	2.1	15.5*	10.9	-2.8	-4.1	-7.5
c1ccc(-c2ccc(C3CCCN3)cc2)cc1 (stereo not drawn)	0.4	-0.2	5.4	16.0*	2.9	5.2	0.2	-2.0
COc1ccc(-c2nnc3sc(-c4ccco4)nn23)cc1OC	-4.7	-4.6	3.7	15.3*	3.5	3.5	7.9	-6.0
COc1ccc(CC(=O)OCC(=O)c2ccc(OC)c(OC)c2)cc1	5.0	-4.8	1.5	0.3	0.7	1.3	.	.
COC(=O)c1ccc2c(c1)C(C)(C)C(/C=C/c1ccc(OC)c(OC)c1OC)=[N+]2C	-43.4	-85.6	-248.7	129.5*	-29.3	-49.1	-10.9	-16.7
COC(=O)N/N=C/c1cn(Cc2ccccc2F)c2ccccc12	6.1	-3.4	4.1	3.9	3.7	7.0	.	.
SMILES	SIAE inh	HTRA1 inh	ABHD4 inh	DDE Tn6 FP inh	DDE Tn7 FP inh	TCR CD3 inh	DDE Tn6 FP ctr	DDE Tn6 confirm
CN(C)c1ccc2nc3c(=O)[nH]c(=O)nc-3n(CC(O)C(O)C(O)CO)c2c1 (stereo not drawn)	-278.5	-235.2	-176.3	72.5*	-0.5	-54.2	-11.1	11.6
CC(=O)NC(Cc1ccccc1)C(=O)N1CCN(C(=O)c2cccs2)CC1 (stereo not drawn)	0.1	-3.6	0.8	17.0*	1.1	12.0	-8.8	-8.5
CCOc1cc(CNCCCN2CCOCC2)ccc1OCC(=O)Nc1cccc2ccccc12	0.3	-8.0	5.2	18.1*	9.7	6.4	-3.8	-4.8
O=C(O)Cn1cc(/C=C2/SC(=O)N(CC(=O)N3CCCCCC3)C2=O)c2ccccc21	3.1	.	-1.0	15.5*	0.8	4.3	1.8	-1.2
COc1ccc(Nc2c(-c3ccc(F)cc3)nc3nc(C)cc(C)n23)cc1	7.5	.	10.5	16.5*	8.4	-0.8	-1.5	-6.9
C[N+](C)(CCOc1ccccc1)Cc1ccccc1	9.0	3.7	27.6	2.3	-1.8	7.4	.	.
COc1ccc(C(CNS(=O)(=O)c2ccc(NC(C)=O)c(OC)c2)N2CCCCC2)cc1 (stereo not drawn)	-1.9	4.9	-2.7	-2.8	-4.1	4.9	.	.
CC(C)Cn1c2c(c(O)c(C(=O)Nc3ccc(F)cc3)c1=O)CCCC2	5.8	-4.3	2.3	16.3*	-2.7	2.3	0.8	-3.2
Cn1c(N)c(S(=O)(=O)N2CCN(c3cccc(Cl)c3)CC2)c(=O)n(C)c1=O	7.8	1.3	8.4	15.9*	5.5	9.3	4.1	1.9
CCOc1ccccc1C=NNC(=O)C(=O)NN=Cc1ccccc1OCC	4.0	-1.8	-0.6	4.4	-1.8	6.7	.	.
COC(=O)[C@]12C[C@H](CC(=O)NCC34CC5CC(CC(C5)C3)C4)C(=O)N(CCC3=CCCCC3)C1=C[C@H](C(C)(C)C)O[C@@H]2C	-0.3	.	-4.8	4.3	-7.2	-5.2	.	.
C=CCn1c(CC#N)nnc1N1CCOCC1	5.5	-3.6	4.3	15.8*	5.3	7.9	2.9	0.6
O=C(Cn1cc2c(n1)CCCCC2)Nc1c(F)cc(F)cc1Br	-1.6	1.6	-2.0	16.9*	2.4	2.8	-0.7	-4.8
COc1ccc(NS(=O)(=O)c2ccc3nc(COc4ccc5ccccc5c4)[nH]c3c2)cc1	-179.5	-85.1	-96.5	54.5*	3.5	6.9	-0.7	-10.4
